The results in this text go back to ChEMBL document CHEMBL1125461, “Analogues of platelet activating factor. 6. Mono- and bis-aryl phosphate antagonists of platelet activating factor” (J Med Chem, 1992).

Holding throughout (assay type): functional
The species entered for test [1] is Oryctolagus cuniculus. The test is described as follows: Compound was tested for its ability to inhibit PAF induced platelet aggregation in rabbit at a dose of 10 uM.
In test [2] the test system is Mus musculus. The test is described as follows: Compound was tested for protecting PAF-induced lethality in mouse at a dose of 0.5 mg/kg (Out of 41). The procedure, abridged:
(§1)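 Female Swiss-Webster mice (20–25 g) were dosed ip with compound in saline at 10 mL/kg, and controls got saline alone. Thirty minutes later, racemic C16-PAF in saline was given as an iv tail-vein bolus at 10 mL/kg (75–150 µg/kg PAF). Survival was checked at 1.5 h and was recorded as dead/total.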

The subject of test [3] is Mus musculus. The test is described as follows: Compound was tested for protecting PAF-induced lethality in mouse at a dose of 0.5 mg/kg (Out of 9). The procedure, abridged:
as §1

Test [4] concerns Mus musculus. The test is described as follows: Compound was tested for protecting PAF-induced lethality in mouse at a dose of 0.5 mg/kg (Out of 38). A digest of the protocol:
as §1

Test [5] concerns Oryctolagus cuniculus. Put plainly: Compound was tested for protecting PAF-induced lethality in rabbit at a dose of 3 mg/kg (Out of 2).
The test system of test [6] is Mus musculus. The test is described as follows: Compound was tested for protecting PAF-induced lethality in mouse at a dose of 2.5 mg/kg (Out of 10). The procedure, abridged:
as §1

For test [7], the system named is Oryctolagus cuniculus. The test is described as follows: Compound was tested for protecting PAF-induced lethality in rabbit at a dose of 2.5 mg/kg (Out of 2). A digest of the protocol:
(§2)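 Rabbits got compound iv 15 min before an iv challenge of L-C16-PAF at 150 µg/kg, made from a methanol stock diluted in saline. Controls were saline-treated. Survival was checked at 1 h and was recorded as dead/total.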

Test [8] deals with Mus musculus. Put plainly: Compound was tested for protecting PAF-induced lethality in mouse at a dose of 1.25 mg/kg (Out of 10). A digest of the protocol:
as §1

Test [9] has as its system Mus musculus. Put plainly: Compound was tested for protecting PAF-induced lethality in mouse at a dose of 1 mg/kg (Out of 10). The procedure, abridged: as §1
For test [10], the system named is Mus musculus. Put plainly: Compound was tested for protecting PAF-induced lethality in mouse at a dose of 0.5 mg/kg (Out of 11). The procedure, abridged: as §1
In test [11] the test system is Oryctolagus cuniculus. Put plainly: Compound was tested for protecting PAF-induced lethality in rabbit at a dose of 5 mg/kg (Out of 5). A digest of the protocol:
as §2

Test [12] has as its system Oryctolagus cuniculus. Put plainly: Compound was tested for protecting PAF-induced lethality in rabbit at a dose of 1 mg/kg (Out of 11). The procedure, abridged: as §2
Test [13] has as its system Oryctolagus cuniculus. Put plainly: Compound was tested for protecting PAF-induced lethality in rabbit at a dose of 2.5 mg/kg (Out of 4). The procedure, abridged: as §2
The subject of test [14] is Mus musculus. Put plainly: Compound was tested for protecting PAF-induced lethality in mouse at a dose of 0.5 mg/kg (Out of 830). The procedure, abridged: as §1
Test [15] relates to Oryctolagus cuniculus. Put plainly: Compound was tested for protecting PAF-induced lethality in rabbit at a dose of 5 mg/kg (Out of 3). A digest of the protocol:
as §2

Test [16] concerns Mus musculus. The test is described as follows: Compound was tested for protecting PAF-induced lethality in mouse at a dose of 1 mg/kg (Out of 74). The procedure, abridged:
as §1

For test [17], the system named is Mus musculus. The test is described as follows: Compound was tested for protecting PAF-induced lethality in mouse at a dose of 1 mg/kg (Out of 88). A digest of the protocol: as §1
In test [18] the test system is Oryctolagus cuniculus. The test is described as follows: Compound was tested for protecting PAF-induced lethality in rabbit at a dose of 10 mg/kg (Out of 5). The procedure, abridged: as §2
The test system of test [19] is Oryctolagus cuniculus. Put plainly: Compound was tested for protecting PAF-induced lethality in rabbit at a dose of 1 mg/kg (Out of 3). The procedure, abridged:
as §2

The test system of test [20] is Mus musculus. Put plainly: Compound was tested for protecting PAF-induced lethality in mouse at a dose of 0.5 mg/kg (Out of 220). A digest of the protocol: as §1
Test [21] has as its system Mus musculus. The test is described as follows: Compound was tested for protecting PAF-induced lethality in mouse at a dose of 2.5 mg/kg (Out of 16). A digest of the protocol: as §1
The subject of test [22] is Oryctolagus cuniculus. Put plainly: Compound was tested for protecting PAF-induced lethality in rabbit at a dose of 1 mg/kg (Out of 2). A digest of the protocol: as §2
The test system of test [23] is Mus musculus. Put plainly: Compound was tested for protecting PAF-induced lethality in mouse at a dose of 0.5 mg/kg (Out of 49). The procedure, abridged:
as §1

Test [24] concerns Oryctolagus cuniculus. The test is described as follows: Compound was tested for protecting PAF-induced lethality in rabbit at a dose of 10 mg/kg (Out of 2). The procedure, abridged:
as §2

Test [25] concerns Mus musculus. Put plainly: Compound was tested for protecting PAF-induced lethality in mouse at a dose of 10 mg/kg (Out of 12). The procedure, abridged: as §1
Test [26] has as its system Mus musculus. Put plainly: Compound was tested for protecting PAF-induced lethality in mouse at a dose of 0.5 mg/kg (Out of 10). The procedure, abridged: as §1
Test [27] concerns Mus musculus. The test is described as follows: Compound was tested for protecting PAF-induced lethality in mouse at a dose of 10 mg/kg (Out of 13). The procedure, abridged: as §1
Test [28] deals with Mus musculus. Put plainly: Compound was tested for protecting PAF-induced lethality in mouse at a dose of 1 mg/kg (Out of 12). The procedure, abridged: as §1
For test [29], the species on record is Oryctolagus cuniculus. Put plainly: Compound was tested for its ability to inhibit PAF induced platelet aggregation in rabbit at a dose of 50 uM.
The species named for test [30] is Oryctolagus cuniculus. Put plainly: Compound was tested for its ability to inhibit PAF induced platelet aggregation in rabbit (No inhibition observed at a compound concentration up to 10 uM).
Test [31] concerns Mus musculus. The test is described as follows: Compound was tested for protecting PAF-induced lethality in mouse at a dose of 10 mg/kg (Out of 10). A digest of the protocol: as §1
The subject of test [32] is Mus musculus. The test is described as follows: Compound was tested for protecting PAF-induced lethality in mouse at a dose of 0.5 mg/kg (Out of 23). The procedure, abridged:
as §1

Usually Inhibition stands for the relative decrease from the control value, in per cent.

With `CCCCCCCCCCCCCCCCOCC(COP(=O)(O)Oc1cccc(C/N=C(\S)Nc2ccccc2)c1)OC` (stereo not drawn), the Inhibition in the test filed under Oryctolagus cuniculus [1] amounted to 22%.

On to `CCCCCCCCCCCCCCOc1ccc(OP(=O)([O-])Oc2cccc(C[n+]3csc(C)c3)c2)c(OC)c1`, for which the Lethality in the test on Mus musculus [2] was 16 dead/total.

As to `CCCCCCCCCCCCCCOc1cccc(OP(=O)([O-])Oc2cccc(C[n+]3ccsc3)c2)c1OC`, in the test with Mus musculus [3], the Lethality was determined as 4 dead/total.

With `CCCCCCCCCCCCCCOc1cccc(OP(=O)([O-])Oc2cccc(C[n+]3csc(C)c3)c2)c1C(C)=O`, the Lethality in the test on Mus musculus [4] came to 18 dead/total.

For `CCCCCCCCCCCCOc1cccc(OCC(COP(=O)([O-])Oc2cccc(C[n+]3csc(C)c3)c2)OC)c1` (stereo not drawn), the Lethality in the test on Oryctolagus cuniculus [5] is 1 dead/total.

Compound `CCCCCCCCCCCCCCCCCCNC(=O)OCC(COP(=O)([O-])Oc1ccccc1C[n+]1ccsc1)OC` (stereo not drawn) showed a Lethality in the test with Mus musculus [6] of 0 dead/total.

For `CCCCCCCCCCCCCCCCOCC(COP(=O)([O-])Oc1cccc(C[n+]2ccsc2)c1)OC` (stereo not drawn), the values for the Lethality with Oryctolagus cuniculus [7] and in the test with Mus musculus [8] were 1 dead/total and 2 dead/total, respectively.

Regarding `CCCCCCCCCCCCCCOc1cccc(OP(=O)([O-])Oc2cccc(C[n+]3ccsc3)c2)c1C(=O)OC`, the Lethality came to 5 dead/total in the test on Mus musculus [9] and 11 dead/total in the test on Mus musculus [10].

Take `CCCCCCCCCCCCCCOc1cccc(OP(=O)([O-])Oc2cccc(C[n+]3csc(C)c3)c2)c1C(=O)OC`: the Lethality in the test with Oryctolagus cuniculus [11] is on record as 0 dead/total; with Oryctolagus cuniculus [12], 6 dead/total; in the test on Mus musculus [9], 3 dead/total; in the test on Oryctolagus cuniculus [13], 0 dead/total; in the test with Mus musculus [14], 165 dead/total.

Regarding `CCCCCCCCCCCCOc1cccc(OCC(COP(=O)([O-])Oc2cccc(C[n+]3ccsc3)c2)OC)c1C` (stereo not drawn), the Lethality in the test with Mus musculus [10] was found to be 1 dead/total.

`CCCCCCCCCCCCCCCCOCC(COP(=O)([O-])Oc1ccccc1C[n+]1ccsc1)OC` (stereo not drawn) showed a Lethality in the test on Oryctolagus cuniculus [7] of 1 dead/total.

Turning to `CCCCCCCCCCCCCCOc1cccc(OP(=O)([O-])Oc2cccc(C[n+]3csc(C)c3)c2)c1OC`, the Lethality with Oryctolagus cuniculus [15] is reported as 1 dead/total; with Mus musculus [16] it was 40 dead/total; with Mus musculus [17], 24 dead/total; in the test on Oryctolagus cuniculus [18], 0 dead/total; with Oryctolagus cuniculus [19] it was 2 dead/total; in the test on Mus musculus [20], 80 dead/total.

With `CCCCCCCCCCCCOc1cccc(OCC(COP(=O)([O-])Oc2cccc(C[n+]3csc(C)c3)c2)OCC)c1C` (stereo not drawn), the Lethality with Mus musculus [21] is on record as 0 dead/total; with Oryctolagus cuniculus [7], 1 dead/total; in the test on Oryctolagus cuniculus [22] it was 1 dead/total; with Mus musculus [23] it was 23 dead/total; in the test on Oryctolagus cuniculus [24], 0 dead/total; with Mus musculus [25], 6 dead/total.

For `CCCCCCCCCCCCCCc1cccc(OCC(COP(=O)([O-])Oc2cccc(C[n+]3ccsc3)c2)OC)c1` (stereo not drawn), the Lethality with Mus musculus [26] was found to be 0 dead/total; with Oryctolagus cuniculus [7], 1 dead/total.

Take `CCCCCCCCCCCCCCOc1cccc(OP(=O)([O-])Oc2cccc(C[n+]3c(C)sc(C)c3C)c2)c1OC`: the Lethality in the test on Mus musculus [27] came to 6 dead/total; with Mus musculus [28] it was 9 dead/total.

`CCCCCCCCCCCCCCCCOCC(COP(=O)([O-])Oc1cccc(C[n+]2csc(C)c2)c1)OC` (stereo not drawn): the values for the Lethality in the test with Oryctolagus cuniculus [7] and in the test on Mus musculus [8] were 1 dead/total and 4 dead/total, respectively.

For the compound `CCCCCCCCCCCCOc1cc(OP(=O)([O-])Oc2cccc(C[n+]3ccsc3)c2)c(C(C)(C)C)cc1C(C)(C)C`, in the test on Oryctolagus cuniculus [7], the Lethality is given as 2 dead/total. The same compound returned an Inhibition in the test listed under Oryctolagus cuniculus [29] of 15%.

On to `CCCCCCCCCCCCCCOc1cccc(OP(=O)([O-])Oc2cccc(CC[n+]3csc(C)c3)c2)c1OC`, for which, in the test listed under Oryctolagus cuniculus [30], the IC50 entry is recorded as “Not Active”.

For the compound `CCCCCCCCCCCCCCOc1ccc(C(=O)c2ccccc2)c(OP(=O)([O-])Oc2cccc(C[n+]3csc(C)c3)c2)c1`, the Lethality in the test on Mus musculus [9] is on record as 3 dead/total; with Mus musculus [31], 0 dead/total.

The compound `CCCCCCCCCCCCOc1cc(C(C)(C)C)c(OP(=O)([O-])Oc2cccc(C[n+]3csc(C)c3)c2)cc1C(C)(C)C` came in with a Lethality in the test with Oryctolagus cuniculus [7] of 0 dead/total.

Compound `CCCCCCCCCCCCCCOc1cccc(OP(=O)([O-])Oc2cccc(C[N+]3=CN=CC3)c2)c1OC` gave an Inhibition in the test listed under Oryctolagus cuniculus [29] of 12%.

In the test on Mus musculus [32], `CCCCCCCCCCCCCCOc1ccc(OP(=O)([O-])Oc2cccc(C[n+]3csc(C)c3)c2)c(C(C)=O)c1` showed a Lethality of 6 dead/total.
